Measurements taken from ChEMBL document CHEMBL1131251, “Inhibition of in vitro and in vivo HIV replication by a distamycin analogue that interferes with chemokine receptor function: a candidate for chemotherapeutic and microbicidal application” (J Med Chem, 1998).

Assays:
Details in all cases: HEK293; concentration not given here
[1] = target: C-C chemokine receptor type 5 (Homo sapiens) (UniProt P51681); assay: The compound was tested for inhibition of Chemokine (RANTES) binding against C-C chemokine receptor type 5 transfected in HEK 293 cells; assay type: cell-based
How it was run: (§1)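 CCR5 stably transfected HEK-293 cells at 1 × 10^6 cells/mL in RPMI 1640, 1% BSA, 5 mM HEPES pH 8.0. Constant radiolabeled chemokine (0.2 ng/assay) plus competitor at a single 200 μM concentration. Rotated 45 min at room temperature, spun through a 10% sucrose/PBS cushion, and cell-bound radioactivity gamma-counted. Inhibition measured against a drug-free control; triplicate, n ≥ 2.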

[2] = target: C-C chemokine receptor type 5 (Homo sapiens) (UniProt P51681); assay: The compound was tested for inhibition of Chemokine (MIP-1Alpha) binding against C-C chemokine receptor type 5 transfected in HEK 293 cells; assay type: cell-based
How it was run: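 Competition binding in HEK-293 cells transfected with the named receptor, at 1 × 10^6 cells/mL in RPMI 1640 with 1% BSA and 5 mM HEPES pH 8.0. Cells were mixed with 0.2 ng/assay radiolabeled chemokine plus test compound at a single concentration of 200 μM, rotated 45 min at room temperature, then spun through a 10% sucrose/PBS cushion. Cell-bound radioactivity was gamma-counted; triplicates, n ≥ 2; t-test against a drug-free control.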

[3] = target: C-C chemokine receptor type 5 (Homo sapiens) (UniProt P51681); assay: The compound was tested for inhibition of Chemokine (MIP-1Beta) binding against C-C chemokine receptor type 5 transfected in HEK 293 cells; assay type: cell-based; how it was run: as §1
CXCR2 (Homo sapiens) [4] = assay: The compound was tested for inhibition of Chemokine r (IL-8) binding against CXCR2 transfected in HEK 293 cells
CXCR2 (Homo sapiens) [5] = assay: The compound was tested for inhibition of Chemokine (IL-8) binding against CXCR2 transfected in HEK 293 cells

C-C chemokine receptor type 5 (Homo sapiens), sequence (P51681 whole entry, looked up): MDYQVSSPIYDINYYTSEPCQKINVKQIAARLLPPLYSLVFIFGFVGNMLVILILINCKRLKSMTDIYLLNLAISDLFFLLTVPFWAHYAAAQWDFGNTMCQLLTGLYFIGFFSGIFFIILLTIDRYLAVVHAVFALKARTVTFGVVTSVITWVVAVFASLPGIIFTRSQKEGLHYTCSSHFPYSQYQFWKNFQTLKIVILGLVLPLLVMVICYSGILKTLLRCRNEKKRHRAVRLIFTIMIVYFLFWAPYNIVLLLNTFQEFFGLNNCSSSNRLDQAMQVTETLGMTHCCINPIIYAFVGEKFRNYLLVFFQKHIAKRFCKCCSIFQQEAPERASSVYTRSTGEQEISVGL

inhibition [1] [%]	inhibition [2] [%]	inhibition [3] [%]	inhibition (CXCR2 (Homo sapiens) [4]) [%]	inhibition (CXCR2 (Homo sapiens) [5]) [%]	Compound
-1	9.5	6.6	0.3	–	Cn1cc(N)cc1C(=O)Nc1ccc(S(=O)(=O)O)c2cc(S(=O)(=O)O)ccc12
-3.1	6.5	–	–	5.4	Cn1cc(NC(=O)c2cc(NC(=O)Nc3c[nH]c(C(=O)Nc4cc(C(=O)Nc5ccc(S(=O)(=O)O)c6cccc(S(=O)(=O)O)c56)n(C)c4)c3)c[nH]2)cc1C(=O)Nc1ccc(S(=O)(=O)O)c2cccc(S(=O)(=O)O)c12
